Experimental data gathered from unrelated publications.
Effect on: cell growth or viability

SMILES	cell line	technique	tested at	time	endpoint	result
Oc1ccc(Nc2nc(-c3ccc(Cl)cc3)cs2)cc1	WM-115	MTS		48 h	IC50	23.8 µM
COc1ccc(NC(=O)Nc2ccc(OCc3ncc(C)c(OC)c3C)cc2)cc1	L02	MTT		72 h	IC50	> 100 µM
COc1cc(-c2ccc(-c3ccc(C(=N)N)nc3)s2)cc(OC)c1OC	SF-268	SRB			GI50	14600 nM
Nc1n[nH]c2cc(I)ccc12	BaF3	CCK-8			GI50	> 10000 nM
COc1ccccc1S(=O)(=O)Nc1ccc2c(c1)CN(C)C(=O)N2	NALM-6	ATP luminescence			GI50	8000 nM
C=CC(=O)N1CCC[C@@H](n2nc(-c3ccc(Oc4ccccc4)cc3)c3c(N)ncnc32)C1	NALM-6	ATP luminescence		72 h	GI50	2800 nM
O=C(N/N=C/c1c(O)ccc2ccccc12)c1cc(-c2ccc3ccccc3c2)n[nH]1	WM-115	MTS		72 h	IC50	1.8 µM
COc1cc(N2CCC(N3CCN(C)CC3)CC2)ccc1Nc1ncc(Cl)c(Nc2ccccc2P(C)(C)=O)n1	BaF3			72 h	GI50	2100 nM
COc1ccnc(COc2ccc(NC(=O)Nc3cccc(C(F)(F)F)c3)cc2)c1OC	L02	MTT		72 h	IC50	> 100 µM
COc1cccc(Oc2ccccc2NC(=O)CNC(=O)c2cccc3ccccc23)c1	SF-268	SRB		48 h	GI50	550 nM
COc1ccc(-c2ccc(-c3ccc(C(=N)N)nc3)s2)cc1	SF-268	SRB			GI50	1760 nM
CC(C)(C)n1ncc2c(Nc3ccc(OC(F)(F)F)cc3)ncnc21	BaF3	ATP luminescence			EC50	> 10 µM
CNC(=O)c1ccccc1Sc1ccc2c(/C=C/c3ccccn3)n[nH]c2c1	BaF3	ATP luminescence		72 h	GI50	1310 nM
O=C1Nc2ccccc2C1=NNc1nnc2n1N=C(c1ccccc1)CS2	SF-268	SRB	10 µM		inhibition	31%
COc1ccc(NC(=O)Nc2ccc(OCc3nccc(OCC(F)(F)F)c3C)cc2)cc1	L02	MTT		72 h	IC50	> 100 µM
CNC(=O)c1cc(Oc2ccc(NC(=O)Nc3ccc(Cl)c(C(F)(F)F)c3)c(F)c2)ccn1	BaF3	ATP luminescence		72 h	GI50	1820 nM
CNC(=O)c1ccccc1Sc1ccc2c(N)n[nH]c2c1	BaF3	CCK-8			GI50	7900 nM
